Active and inactive are the calls of the source.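 The calls were made as follows, unless noted: active = inhibition at or above 50% relative to wild type and mutant plate controls; inactive = inhibition below 50%.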

The term inhibition denotes the relative decrease from the control value, in per cent.

The nature of test [1]: inhibitors of TNFa-induced NFkB p65 translocation, primary screen, imaging, HUVEC, MLSMR starter and 10KST1 sets (AID 438;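 active = inhibition above 20% together with a positive visual image hit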;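 also: compound added about 3h40 before a 20 min TNFalpha stimulation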;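 as to inhibition: signal is the nuclear over cytoplasmic p65 intensity ratio per well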). The settings on record: HUVEC TNFa-induced p65 nuclear translocation; cell count: measured here: nuclei count (cytotoxicity indicator), at 2.08 µM; inhibition: at 2 µM, stronger effect = higher value, 0% TNFa-plus-vehicle, 100% no-TNFa wells.
Test [2] in a line: endothelial E-selectin expression blockers – imaging, HUVEC, immunofluorescence, MLSMR starter and 10KST1 sets, primary screen (AID 487;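 active = visually confirmed hit in the image check and inhibition above 20%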;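 as to inhibition: signal is fraction of cell area covered by stained E-selectin grains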;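 as to nuclei count: 100% = median nuclei count of all wells on the same plate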). The settings on record: HUVEC TNFalpha-induced E-selectin immunofluorescence imaging, at 2 µM; inhibition: stronger effect = higher value; nuclei count: measured here: cell number, toxicity.
The nature of test [3]: Primary imaging screen for DUSP6 inhibitors that restore phospho-Erk in transfected HeLa cells, chemical complementation (AID 609;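 active = compounds giving at least 50% inhibition in the cell-based MKP-3 phosphatase rescue imaging test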;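 as to inhibition: phospho-Erk level distribution per well compared with pooled transfected vehicle control wells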). The settings on record: HeLa MKP-3 transfected, phospho-Erk imaging KS statistic, at 10 µM, cells stimulated with TPA for 15 min.
Test [4] deals with Dual specificity protein phosphatase 6 (Homo sapiens) (UniProt Q16828). The description is as above. The settings on record: HeLa MKP-3 transfected, phospho-Erk imaging KS statistic; at 10 µM; stronger effect = higher value; cells stimulated with TPA for 15 min.
Test [5] deals with Voltage-gated potassium channel subunit beta-2 (Rattus norvegicus) (UniProt P62483). In words: inhibitors of rat Kvbeta2 reductase activity – biochemical, NADPH fluorescence, primary screen (AID 622;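 active = fluorescence slope higher than the sample average by over 3 SD, cut at about -0.22 in these data, passing the limit was not always enough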;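 also: slope of raw intensity against log time taken from 70 to 1610 s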). The settings on record: recombinant KvBeta, 4-cyanobenzaldehyde reduction, at 10 µM, stronger effect = higher value.
The target is the same in test [6]. The test is described as follows: enhancers of rat Kvbeta2 NADPH turnover – biochemical, NADPH fluorescence, primary screen (AID 623;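 active = NADPH fluorescence slope more negative than the mean of all samples by about 3 SD, 99.7% confidence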;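 also: fluorescence intensity change per second fitted from 20 to 320 s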). The settings on record: Recombinant KvBeta, NADPH fluorescence decrease slope, 10 min; at 10 µM; stronger effect = lower value.
For test [7], the target named is Alpha-2C adrenergic receptor (Homo sapiens) (UniProt P18825). The test is described as follows: compounds altering alpha2C-coupled GIRK flux – cell-based, HEK293 alpha2C/GIRK1/2, thallium flux, primary screen (AID 624;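 active = fluorescence slope after compound addition differing from the mean of all screened samples at 99.7% confidence, in either direction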;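 also: slope of fluorescence ratio to pre-addition baseline per second over 15 to 24 s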). The conditions noted are these: thallium flux BTC fluorescence, at 10 µM, actives lie on both sides.
Test [8] in a line: inhibitors of larval lipid processing in zebrafish, primary screen, whole organism, PED6 fluorescence, gall bladder and intestine (AID 686;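 active = a full or partial loss of lipid-probe fluorescence in the fish gall bladder, intestine or both, judged by eye; inactive = no fluorescence loss, or compound toxic to the fish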;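 also: larvae 5 to 7 days old with five fish per well; signal comes from phospholipase A2 cleavage of quenched PED6 carried via bile; overnight exposure to compound and PED6 before scoring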). The conditions noted are these: Zebrafish larvae PED6 lipid processing, fluorescence scoring; screened at 20 µM (by protocol). The gist of the method: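 Also added: quenched phospholipase substrate PED6, 100 nM final, ingested by larvae; System: zebrafish larvae, 5-7 d; Quantity: 5 larvae per well; Compound: 20 µM single dose; Schedule: overnight compound and PED6 incubation; Read-out: visual per-well fluorescence inhibition score; Measured by: By-eye fluorescence microscopy; Medium: E3.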

A short description of test [9]: loss of swimming-algae plug formation – whole organism, Chlamydomonas reinhardtii, WT vs cilia-less mutant, absorbance, 96-well, primary screen (AID 463189).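 Also: 0% = wild type cc124 cells in DMSO and 100% = ciliumless bld1 mutant cells.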 The conditions noted are these: Chlamydomonas reinhardtii gravitaxis, OD600 absorbance, 2 days; at 10 µM; stronger effect = higher value.
Where [10] appears, read: measured here: cell density z-score.
Where [11] appears, read: measured here: nuclear c-Myc green intensity z-score.
Where [12] appears, read: measured here: nuclear pErk red intensity z-score, stronger effect = higher value.

Chain of Dual specificity protein phosphatase 6 (Homo sapiens) (Q16828 whole entry, looked up): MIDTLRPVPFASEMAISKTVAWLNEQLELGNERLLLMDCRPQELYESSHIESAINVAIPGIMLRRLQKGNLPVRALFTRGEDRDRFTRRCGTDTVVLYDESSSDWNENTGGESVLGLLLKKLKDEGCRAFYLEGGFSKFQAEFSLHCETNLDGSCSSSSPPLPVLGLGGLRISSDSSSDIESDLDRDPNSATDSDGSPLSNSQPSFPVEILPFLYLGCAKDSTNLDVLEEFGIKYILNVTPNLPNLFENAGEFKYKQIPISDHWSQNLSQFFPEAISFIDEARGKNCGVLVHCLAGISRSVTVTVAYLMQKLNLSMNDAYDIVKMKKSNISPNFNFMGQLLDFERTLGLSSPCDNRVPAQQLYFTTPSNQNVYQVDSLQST
Chain of Alpha-2C adrenergic receptor (Homo sapiens) (P18825 whole entry, looked up): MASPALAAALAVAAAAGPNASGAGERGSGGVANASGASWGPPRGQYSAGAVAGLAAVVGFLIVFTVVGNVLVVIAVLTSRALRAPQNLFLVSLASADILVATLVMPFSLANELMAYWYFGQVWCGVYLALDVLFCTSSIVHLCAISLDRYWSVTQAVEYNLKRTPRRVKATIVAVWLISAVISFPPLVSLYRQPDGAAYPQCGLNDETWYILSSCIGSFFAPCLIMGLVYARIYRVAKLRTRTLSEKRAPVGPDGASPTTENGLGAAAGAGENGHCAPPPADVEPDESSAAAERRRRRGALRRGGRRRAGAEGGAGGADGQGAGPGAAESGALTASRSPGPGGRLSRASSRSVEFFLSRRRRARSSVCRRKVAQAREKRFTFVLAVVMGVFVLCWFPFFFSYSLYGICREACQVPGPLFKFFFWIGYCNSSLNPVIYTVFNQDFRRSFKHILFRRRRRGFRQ
Chain of Voltage-gated potassium channel subunit beta-2 (Rattus norvegicus) (P62483 whole entry, looked up): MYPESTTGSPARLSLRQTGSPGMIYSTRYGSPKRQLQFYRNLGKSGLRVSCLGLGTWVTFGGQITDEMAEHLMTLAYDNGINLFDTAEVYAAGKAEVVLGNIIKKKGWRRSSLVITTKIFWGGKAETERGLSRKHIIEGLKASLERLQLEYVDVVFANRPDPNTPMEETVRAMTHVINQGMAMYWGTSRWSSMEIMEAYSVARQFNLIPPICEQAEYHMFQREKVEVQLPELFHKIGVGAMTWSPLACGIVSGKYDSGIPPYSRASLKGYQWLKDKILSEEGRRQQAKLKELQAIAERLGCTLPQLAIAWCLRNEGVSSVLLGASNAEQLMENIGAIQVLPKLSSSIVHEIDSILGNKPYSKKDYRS

`C=C(C)CN1CCN(c2c(CCC#N)c(C)c(C#N)c3nc4ccccc4n23)CC1`: the cell count in [1] was 553. Moreover, the inhibition in test [1] was -17.5% (inactive); in [2], -77% (inactive); in test [4], -4.27% (inactive); in [9] it was 17.9% (inactive). This compound yielded a nuclei count in test [2] of 159%. In addition, the z-score was -0.509 in test [3] (setting [10]), -0.729 in test [3] (setting [11]) and -0.345 in [3] (setting [12]). For the same compound, the fluorescence slope in test [5] was -0.00664 (inactive). Further, the NADPH fluorescence slope in test [6] is -2.3e-06 (inactive). In test [7], the slope was 0.00756 (inactive). Also, in [8], the compound was called inactive.

Consider `Cc1cccc(Nc2ncnc3ccccc23)c1`, for which the cell count in test [1] is 458. The inhibition in [1] was -5.2% (inactive); in test [2], -1% (inactive); in test [4], 18.2% (inactive); in test [9], 2.93% (inactive). Further, in test [2], the nuclei count is 123%. Also, the z-score was -0.619 in test [3] (setting [10]), 0.167 in [3] (setting [11]) and -0.509 in [3] (setting [12]). In addition, the fluorescence slope in test [5] is -0.519 (inactive). Besides, the NADPH fluorescence slope in test [6] was -6.7e-05 (inactive). Besides, the slope in test [7] was 0.00506 (inactive). Moreover, in [8], the compound was called inactive.

`CCCc1[nH]n(-c2nc3ccccc3s2)c(=O)c1C=NCCN1CCOCC1`: the cell count in [1] turned out to be 538. Further, the inhibition in test [1] is 1.3% (inactive); in test [2], -110% (inactive); in test [4], 7.93% (inactive); in [9], 19.8% (inactive). The nuclei count in test [2] is 123%. The z-score is -0.895 in test [3] (setting [10]), 0.406 in [3] (setting [11]) and -1.01 in [3] (setting [12]). In addition, the fluorescence slope in test [5] was -0.474 (inactive). In test [6], the NADPH fluorescence slope is -4e-05 (inactive). Also, the slope in test [7] is 0.00553 (inactive). Further, the outcome in test [8] was inactive.

With `CCN1C(=O)CC(N2CCN(c3ccc(OC)cc3)CC2)C1=O` (stereo unspecified), in test [1], the cell count amounted to 489. Further, the inhibition in test [1] is -27.6% (inactive); in [2] it was -368% (inactive); in test [4], 16.1% (inactive); in test [9], 5.49% (inactive). The compound further gave a nuclei count in [2] of 154%. Also, the z-score is 1.11 in test [3] (setting [10]), -0.53 in test [3] (setting [11]) and -0.692 in test [3] (setting [12]). The fluorescence slope in test [5] was -0.537 (inactive). Besides, the NADPH fluorescence slope in test [6] is -6.5e-05 (inactive). In test [7], the slope was 0.00497 (inactive). The compound was called inactive in [8].

As to `Cc1nc(-c2cn[nH]c2)c2cc(C)oc2n1`, the cell count in [1] was 599. The inhibition was -33.9% (inactive) in test [1], -51.1% (inactive) in test [2], -2.07% (inactive) in [4] and -8.8% (inactive) in [9]. Besides, in [2], the nuclei count was 120%. Besides, the z-score was -2.18 in [3] (setting [10]), 1.64 in [3] (setting [11]) and 0.464 in test [3] (setting [12]). In addition, in [5], the fluorescence slope is -0.491 (inactive). Further, the NADPH fluorescence slope in test [6] is -0.00022 (inactive). Moreover, the slope in test [7] is 0.00453 (inactive). Further, in test [8], the outcome was inactive.

On to `Cc1cccc(N)c1SC1CCCCC1O` (stereo unspecified), for which the cell count in test [1] was 420. Also, the inhibition was -5.2% (inactive) in [1], -79.6% (inactive) in test [2], 23.9% (inactive) in [4] and 15% (inactive) in [9]. In test [2], this compound registered a nuclei count of 131%. In addition, the z-score in [3] (setting [10]) was 0.781; in test [3] (setting [11]) it was -1.44; in test [3] (setting [12]) it was -1.09. In addition, the fluorescence slope in test [5] was -0.46 (inactive). In [6], the NADPH fluorescence slope is -2.2e-05 (inactive). Besides, the slope in [7] is 0.00629 (inactive). Moreover, in test [8], the compound was called inactive.

For the compound `c1ccc(N2CCN(c3nc(NCc4ccco4)c4ccccc4n3)CC2)cc1`, the cell count in [1] came to 579. The inhibition in test [1] is 0.1% (inactive); in [2], -25.4% (inactive); in test [4], -4.7% (inactive); in test [9] it was 35.9% (inactive). The compound further yielded a nuclei count in test [2] of 219%. In addition, the z-score in test [3] (setting [10]) is 0.527; in test [3] (setting [11]), -0.848; in test [3] (setting [12]), 2.43. Besides, the fluorescence slope in test [5] is -0.35 (inactive). The NADPH fluorescence slope in [6] is -2.5e-05 (inactive). The slope in test [7] was 0.00337 (inactive). In addition, the compound was called inactive in test [8].

The values are drawn from PubChem BioAssay.
